This passage reports cytotoxicity results from ChEMBL document CHEMBL4513216, “Probing the Open Global Health Chemical Diversity Library for Multistage-Active Starting Points for Next-Generation Antimalarials” (ACS Infect Dis, 2020).

The nature of the data set: Toxicity liver stage against HepG2, at 10uM. The data set is classed as cell-based. Also noted: test concentration 10 uM, cell line HepG2-A16-CD81EGFP. The settings on record: human, HepG2-A16-CD81EGFP cells; read-out: INHIBITION
Put shortly: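 Uninfected HepG2-A16-CD81EGFP cells, 3 × 10^3 per well, 1536-well, plated on prespotted compound at 10 μM final, parasite-free screening media added to match infected plates; puromycin 10 μM positive, DMSO 0.5% negative; run in parallel with 48 h PbLuc assay at 37 °C, 5% CO2; viability by CellTiter-Glo luminescence, normalized to controls.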

Consider `CCN(CC)CCn1cc(NC(=O)CNc2ccccc2OC)cn1`, for which the cytotoxicity at 10 µM was found to be 6.19%. The result for `COC(=O)c1ccc(NC(C)c2ccc3c(c2)NC(=O)CO3)nn1` (configuration not stated) reads -4.75%; that for `O=C(NCc1ccon1)c1c(F)cc(Br)cc1F`, 12.3%; that for `O=C(O)C1CC2(CCN(c3nccc4ccccc34)CC2)CN1` (configuration not stated), -2.65%. The result for `COc1ccc(CCNC(=O)C(C)Nc2ccc(C)c(C)c2)cc1` (configuration not stated) reads 2.7%; that for `Cc1ccc(CC(=O)N2CCCn3nnc(Cn4cccn4)c3C2)cc1`, 9.58%. As to `CCn1nc(C)c(CN2CCNCC2)c1C`, the cytotoxicity at 10 µM was 6.4%. The value for `CCCN1CCC(CNC(=O)N2CCCC2c2c(C)n[nH]c2C)CC1` (configuration not stated) was -0.686%. The value for `Cc1n[nH]c(C2CN(C(=O)c3ccc4c(c3)CCCC4)CCO2)n1` (configuration not stated) was -10.8%; that for `COc1ccc(/C=C/CN2C[C@@H]3CC[C@H]2CN(S(=O)(=O)N(C)C)C3)cc1` was -2.72%.

Take `CCn1c(-c2ccccc2)nn(CC(=O)NCCc2ccc(C)o2)c1=O`: the cytotoxicity at 10 µM is -0.545%.

With `CCN(CC)Cc1nc2c(o1)CN(C(=O)c1ccc3[nH]ccc3c1)C2`, the cytotoxicity at 10 µM worked out at 7.07%. For `Cc1cc(CN(C)C(=O)CC(C)C)no1`, the cytotoxicity at 10 µM was -3.57%. The value for `O=C(c1ccc[nH]1)N1CCc2c(COCc3ccncc3)cncc2C1` was 14.7%; that for `CCc1noc(CN(CCC2CCCCC2)CC(N)=O)n1` was 5.76%. The result for `Cc1cc(N(C)CCC(O)c2ccccc2)n2nccc2n1` (configuration not stated) reads -2.84%; that for `CCOC(=O)N1CCN(C(=O)CCn2cccc2)CC1`, 5.62%.

Turning to `CCc1noc(C)c1C(=O)N1CCCC1Cn1cc(C)cn1` (configuration not stated), the cytotoxicity at 10 µM is -6.46%.

In the case of `Cc1oncc1C(=O)N1CCc2ncnc(-c3cnn(C)c3)c2CC1`, the cytotoxicity at 10 µM is 7.07%. The value for `CN1CCC(c2n[nH]c(=O)n2CC2CCCCC2)CC1` was -45.2%; that for `CCOc1cc(Cl)c(CN2CCC3(CCCNC3=O)C2)cc1OC` (configuration not stated) was 10.6%; that for `COCCC(=O)N1CCN(CC(C)C)c2nc(C)ccc2C1` was 11.3%.

In the case of `CCN(CC(=O)NC(C)C)S(=O)(=O)N1CCCCC1C` (configuration not stated), the cytotoxicity at 10 µM is -1.14%. The value for `CC(NS(C)(=O)=O)C(=O)N(C)Cc1csc(-c2ccccc2)n1` (configuration not stated) was 2.5%; that for `O=C(O)c1cc(-c2ccncc2F)cc(S(=O)(=O)N2CCCCCC2)c1` was -0.2%; that for `CNc1nc(C)c(C(=O)N2CCCCC2CN2CCCCCC2)s1` (configuration not stated) was -2.5%. The value for `Cc1cc(C(=O)NCc2ccco2)nn1C` was -2.8%.

For `COc1ncccc1N(C)C(=O)Cn1cc(-c2ccccc2)nn1`, the cytotoxicity at 10 µM is -1.11%. The value for `O=C(COCC1CC1)N1CCSCC1` was -21.2%; that for `O=C1CC(N2CCN(c3ccc(O)cc3)CC2)C(=O)N1Cc1cccs1` (configuration not stated) was 5.77%; that for `Cc1nn(C)c(N(C)C)c1CNCCCNS(C)(=O)=O` was -5.98%.

Turning to `CCCC1c2cccn2CCN1C(=O)c1cc(CC)no1` (configuration not stated), the cytotoxicity at 10 µM is -14.9%. The value for `CCN(Cc1ccoc1)C(C(N)=O)c1ccc(Br)cc1` (configuration not stated) was -5.5%; that for `Cc1ccc(S(=O)(=O)NC[C@H]2OC[C@@H](NCc3cccnc3)[C@@H]2O)cc1` was 1.32%. Turning to `O=C1N(CCCc2ccccc2)CCCC12CCN(C(CO)CO)C2` (configuration not stated), the cytotoxicity at 10 µM was -4.14%. The value for `CC(C)c1csc(C2CCCN(C(=O)c3ncccn3)C2)n1` (configuration not stated) was 6.3%; that for `Nc1nnc(SCC(=O)c2cc3c(cc2Cl)NC(=O)C3)s1` was -0.139%; that for `CC(=O)c1cnc(NCCCN2CCOCC2)nc1C` was -2.77%. The result for `CC(C)[C@H]1CN(CCCO)C[C@@H]1NC(=O)CCS(C)(=O)=O` reads 2.91%.

Turning to `COCC(=O)N1C[C@H]2CNC[C@@]2(C(=O)NCc2c(C)noc2C)C1`, the cytotoxicity at 10 µM amounted to 0.753%. On to `CC(=O)Nc1ccc(Cl)c(C(=O)N(C)C(C)c2ccon2)c1` (configuration not stated), for which the cytotoxicity at 10 µM was -48.7%. The result for `Cn1nnc2c1CCN(CC1CC1)C2COCC1CC1` (configuration not stated) reads -110%; that for `Cn1cnc2c1CCN(Cc1csc(-c3ccccc3F)n1)C2`, -4.25%. The value for `CC(C)c1nc(C2CCCN2CCOCC2CC2)no1` (configuration not stated) was 1.8%; that for `O=C(COc1coc(CN2CCSCC2)cc1=O)c1ccccc1` was 9.21%.

As for `COc1ccc(CCNC(=O)C2CC2)c(Cl)c1`, the cytotoxicity at 10 µM was -2.43%. For the compound `COCCc1noc(CN2CCN(CC(O)c3ccccc3)CC2)n1` (configuration not stated), the cytotoxicity at 10 µM worked out at 2.67%. For `c1coc(CN2CCC3(CC2)COC(COCC2CCOCC2)C3)c1` (configuration not stated), the cytotoxicity at 10 µM was determined as 4.67%. The result for `CC(C)n1ccnc1Cn1ccc2ncccc2c1=O` reads -4.65%; that for `CC(=O)N1CCCC(c2nc(N(C)C)ncc2-c2cccc(F)c2)C1` (configuration not stated), -34.8%. The result for `COc1cccc(CN2CCC3(CCN(C(=O)[C@H]4CCCO4)CC3)C2)c1` reads 6.57%; that for `Cc1ccc(C(C)N(C)Cc2nc3c(cnn3C)c(=O)[nH]2)cc1` (configuration not stated), -3.91%.

Take `CCCn1nc(-c2nc(COC)no2)ccc1=O`: the cytotoxicity at 10 µM was -11.6%. For the compound `CCN(CC)S(=O)(=O)NC1CCCc2nc(-c3ccccc3)ncc21` (configuration not stated), the cytotoxicity at 10 µM was determined as 17.2%. In the case of `Cc1ccc2c(c1C)OCC2NCc1ccc(C#N)cc1` (configuration not stated), the cytotoxicity at 10 µM was 25.8%.

Turning to `CN(C(=O)c1ccc(Cl)cn1)c1ccccc1S(C)(=O)=O`, the cytotoxicity at 10 µM was -7.17%. The result for `CCN(C)c1ncnc2c1CCN(CC1CCOC1)CC2` (configuration not stated) reads -79.3%; that for `Cc1nc2cc(C(=O)N3CCCC(n4cncn4)C3)ccc2n1C` (configuration not stated), -8.26%. The value for `Cc1noc(C)c1CN(Cc1ccccc1)C(C)CN1CCOCC1` (configuration not stated) was 7.97%; that for `Cc1nc(C)n(CCC(=O)NCC2CCCOC2)n1` (configuration not stated) was 4.3%; that for `Cc1cc(Oc2ccc(NC(=O)C3CC3)cc2)cc(C2CCNCC2)n1` was -6.18%. Turning to `Cc1occc1C(=O)N1CCO[C@H]2[C@@H](Oc3ccccn3)CC[C@@H]21`, the cytotoxicity at 10 µM worked out at 2.37%. The value for `COc1cc(N2CCCC(c3nccn3Cc3cscn3)C2)nc(N)n1` (configuration not stated) was -4.66%.

As to `CC(Cc1c(F)cccc1F)NC(=O)CSCC(N)=O` (configuration not stated), the cytotoxicity at 10 µM was -6.37%. The result for `Cc1cc(Br)ccc1C(=O)NCCN1CCCCCC1` reads -11.6%; that for `CCOC(=O)c1nc(CN2CCN(C(=O)NC3CCCCC3)CC2)cs1`, -3.47%; that for `CC(C)c1cc(-c2nn3c(C(C)C)nnc3s2)[nH]n1`, 0.999%. The value for `Cc1ccnc(OCC(=O)N2CCN(c3ncccn3)CC2)n1` was -0.849%; that for `COc1ncc(CN2CCC3(CCNC(=O)CC3)CC2)cn1` was -144%.

As to `CNc1[nH]nc(N)c1C(=O)Nc1ccccc1`, the cytotoxicity at 10 µM worked out at 6.56%. The value for `c1c(CN2CCCC2)nc2n1CCN(CC1CC1)C2` was -136%. The result for `CCOc1cc(F)ccc1NC(=O)NCC(c1cnn(C)c1)N(C)C` (configuration not stated) reads 5.09%; that for `Cc1ccc(-c2noc([C@H](N)CC(C)C)n2)nn1`, 1.27%; that for `O=C(CCOc1ccccc1)N1CCCC(n2cncn2)C1` (configuration not stated), -2.95%. The result for `NC(=O)Cn1cc(NC(=O)N2CCCC(O)C2)cn1` (configuration not stated) reads -10.1%. Regarding `CC(OCC1CC1)C(=O)Nc1ncn(CC(=O)N2CCCCCC2)n1` (configuration not stated), the cytotoxicity at 10 µM was -15.2%.

Regarding `O=C(c1cccnc1)N1CCC2(CC1)CNc1c(F)cccc12`, the cytotoxicity at 10 µM was -1.02%. The result for `Cc1ccc(CCN2C(=O)CC[C@H]3CN(Cc4cnn(C)c4)CC[C@H]32)o1` reads -2.19%. The result for `c1cnnc(N[C@@H]2CC[C@@H]3CN(Cc4ccc5[nH]ccc5c4)C[C@@H]32)c1` reads -7.81%; that for `COCCn1ccnc1C1CCN(Cc2ccccc2C#N)CC1`, -10.2%; that for `CC(=O)Nc1nc(C2CCN(C(=O)c3cncs3)CC2)cs1`, -8.91%.

For the compound `COCc1n[nH]/c(=N/C(=O)COc2cnc(C)cc2O)s1`, the cytotoxicity at 10 µM was determined as 5.84%. The result for `CN(C)CCOCC1CN(Cc2ccccn2)Cc2nnn(C)c21` (configuration not stated) reads 5.5%; that for `CCN1C(=O)CC(c2cnn(C)c2)C12CCN(C(=O)c1ccc[nH]1)CC2` (configuration not stated), 8.82%; that for `Cc1nnc(C2Cc3ccccc3CN2Cc2nc(C(C)C)no2)o1` (configuration not stated), -22%. The result for `Cc1ccc(-c2cc(C(=O)NCCC3=CCCCC3)[nH]n2)o1` reads -55.1%; that for `O=C(CCC1CCCO1)N1CCc2nc(-c3cnccn3)nc(O)c2C1` (configuration not stated), -20.3%. The result for `COc1cccc(OCCCc2cc(C#N)ccn2)c1` reads -9.72%. In the case of `CC1(C)OCC2(CO1)CN(S(=O)(=O)c1ccc(Br)s1)C2`, the cytotoxicity at 10 µM was -7.31%.

In the case of `CCc1ccc(CN2CCC3(CCCN(C(=O)c4cnccn4)C3)C2)o1` (configuration not stated), the cytotoxicity at 10 µM is -127%. For the compound `O=C(c1cc(C2CC2)nc2onc(-c3ccccc3)c12)N1CC(O)C1`, the cytotoxicity at 10 µM is -50.5%. The result for `CCC(O)CN1CCN(C(=O)c2sccc2OC)CC1` (configuration not stated) reads -7.25%; that for `CN1[C@@H](c2ccccc2)[C@@H](C(=O)NCc2ccccn2)C[C@@]1(C)C(=O)O`, -3.8%. The value for `CCN(CCS(=O)(=O)CC)CC1CCCO1` (configuration not stated) was -0.157%; that for `COCCN1CCN(Cc2c(C)noc2C)Cc2cccnc21` was -70.1%; that for `Cc1cccc(NC(=O)N2CCn3cnc(COCC4CC4)c3C2)c1` was 3.83%. The value for `CC(C)NC(=O)N1CC[C@@H]2CN(S(C)(=O)=O)CCO[C@@H]2C1` was -102%.
